A3A deaminase: human APOBEC3A DNA deaminase inhibition. P31941. recombinant A3A, FAM/TAMRA ssDNA deamination fluorescence. inhibition, % at 20 µM. 330,000 compounds, 0.41% hits;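 active means at least 40% inhibition at 20 µM here, with at most 30% in a related deaminase screen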;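 further: plate controls were A3A with DMSO for no effect and wells lacking A3A enzyme for full effect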
ABHD5 PLIN5 PPI: inhibitors of human ABHD5-perilipin-5 interaction | inhibition, % at 4 µM | 360,000 compounds, 0.78% hits | Split G. princeps luciferase complementation, luminescence, 4 h;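 active means inhibition above the mean inhibition across every tested compound plus 3 SD, cut at about 22% in these data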;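 further: 0% = DMSO only wells and the 100% control is not disclosed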
Target sequence (Q00G26 whole entry, looked up): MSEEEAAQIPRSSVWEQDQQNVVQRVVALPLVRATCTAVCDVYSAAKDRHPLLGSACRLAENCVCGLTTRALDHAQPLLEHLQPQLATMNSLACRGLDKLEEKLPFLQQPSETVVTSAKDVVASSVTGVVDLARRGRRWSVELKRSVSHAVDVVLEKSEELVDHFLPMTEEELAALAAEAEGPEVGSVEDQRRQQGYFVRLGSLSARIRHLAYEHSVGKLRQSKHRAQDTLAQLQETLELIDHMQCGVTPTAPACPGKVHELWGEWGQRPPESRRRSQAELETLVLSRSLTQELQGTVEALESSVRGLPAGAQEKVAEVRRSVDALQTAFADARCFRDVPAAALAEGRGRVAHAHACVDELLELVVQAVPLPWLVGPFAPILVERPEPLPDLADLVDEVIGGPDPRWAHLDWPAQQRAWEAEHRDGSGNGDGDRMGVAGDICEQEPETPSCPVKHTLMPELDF
Target sequence (Q8WTS1 whole entry, looked up): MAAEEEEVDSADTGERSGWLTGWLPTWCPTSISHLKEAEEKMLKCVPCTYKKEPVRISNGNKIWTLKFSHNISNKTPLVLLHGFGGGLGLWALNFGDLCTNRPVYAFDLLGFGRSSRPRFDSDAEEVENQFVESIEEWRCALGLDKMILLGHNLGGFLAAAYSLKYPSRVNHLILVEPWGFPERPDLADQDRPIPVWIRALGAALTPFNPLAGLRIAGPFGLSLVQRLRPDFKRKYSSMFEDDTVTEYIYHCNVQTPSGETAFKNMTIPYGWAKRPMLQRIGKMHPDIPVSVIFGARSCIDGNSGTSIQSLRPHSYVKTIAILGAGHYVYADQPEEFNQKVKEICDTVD
core dimer inh: HCV core protein dimerization inhibition. 300,000 compounds, 0.33% hits. TR-FRET GST/Flag-core106 dimerization, 1536-well. inhibition, % at 5 µM. AID 1899;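 active means inhibition above the mean of all tested compounds plus 3 SD, set per screening campaign, cut at about 45% in these data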
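Test system: GST/Flag-tagged HCV core106 proteins; Medium: KF-containing HEPES buffer, pH 7.45, DTT, CHAPS, BSA; Times: compound-protein-antibody incubation 4 h at 22.5 °C; Detection: TR-FRET 671 and 617 nm emission; Benchmarks: wells lacking GST-core106 and wells with excess unlabelled core106.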
PRMT1 FP inh: blocks human protein arginine methyltransferase 1 | AID 652257 | inhibition, % at 2.79 µM | recombinant PRMT1, activity-based probe fluorescence polarization | Q99873 | 370,000 compounds, 1.3% hits;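 active means inhibition above about 21% made by adding two undisclosed values, limit read from the data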
HCV NS3 hel inh: blocks Hepatitis C virus NS3 helicase unwinding | NS3 helicase DNA unwinding, Cy5 molecular beacon fluorescence | inhibition, % at 10.9 µM | 290,000 compounds, 0.56% hits | AID 1800;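 active means inhibition above the mean of all tested compounds plus 3 SD, set per campaign, cut at about 35% in these data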;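 further: 0% = DMSO wells and 100% = thioflavine S control wells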
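test system = hepatitis C virus NS3 helicase domain fragment enzyme | reagent = annealed dual-labelled DNA beacon duplex, ATP-started | times = 1 h at 25 °C | detection = Cy5 fluorescence, 0 and 60 min reads | read-out basis = percent inhibition from t60/t0 fluorescence ratio | control set = DMSO and thioflavine S | replication = one well per compound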
APOBEC3G inh: blocks human APOBEC3G single-stranded DNA deamination | recombinant A3G, ssDNA deamination FAM/TAMRA fluorescence | inhibition, % at 20 µM | 330,000 compounds, 0.28% hits | AID 493012;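 active means inhibition of at least 40% at 20 µM, with no more than 30% in the related APOBEC3A deaminase screen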;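 further: plate controls were DMSO wells with A3G for no effect and wells lacking A3G enzyme for full effect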
ABHD5 PLIN5 conf: confirmation of human ABHD5-PLIN5 interaction inhibitors; biochemical ABHD5-PLIN5 interaction, luminescence; inhibition, % at 4 µM; 2,200 compounds, 67% hits; shares compounds with ABHD5 PLIN5 PPI; in the data active means inhibition above about 23%;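 further: 0% = DMSO vehicle wells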
HNF4 split-luc: active in HNF4 split-luciferase counter-screen for ABHD5-PLIN5 inhibitors. shares compounds with ABHD5 PLIN5 PPI. HNF4 dimerization, luminescence, biochemical. inhibition, % at 4 µM. 2,200 compounds, 77% hits. AID 651674;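 active means mean inhibition across replicate wells exceeding the computed hit threshold, cut at about 13% in these data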;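 further: light from luciferase halves that rejoin when HNF4 fusion proteins dimerize; 0% = DMSO only wells and the 100% control is not given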
The depositor's hits bear a star; · = no result shown. This is a sample that favours compounds with a hit; in the whole collection about 2.9% have one here.

SMILES	A3A deaminase	ABHD5 PLIN5 PPI	core dimer inh	PRMT1 FP inh	HCV NS3 hel inh	APOBEC3G inh	ABHD5 PLIN5 conf	HNF4 split-luc
Cn1cnc([N+](=O)[O-])c1S(=O)(=O)Oc1ccccc1	·	62*	·	14	·	·	75*	95*
O=C(C=Cc1ccccc1)c1ccc([N+](=O)[O-])cc1	·	67*	·	-1	·	·	95*	91*
O=C(Nc1nc2ccccc2s1)c1cc(-c2ccco2)nc2ccccc12	4	27*	24	9	33	0	22*	14*
COC(=O)C1=C(C)N(Cc2cccc(C(F)(F)F)c2)C(=NCc2cc(OC)c(OC)c(OC)c2)NC1c1ccccc1 (centres undefined)	·	·	·	-2	·	·	·	·
CC(=C/c1ccccc1)/C=N/n1c(C)n[nH]c1=S	-7	-1	-4	0	3	25	·	·
O=c1c(-c2ccco2)nc2ccccc2n1C(c1ccccc1)c1nc2ccccc2[nH]1 (centres undefined)	·	36*	·	10	·	·	28*	16*
NC(=O)c1ccc(-c2ccc(Br)cc2)o1	3	12	4	1	-2	-2	·	·
CC(C)CSC1=NSC2=NC(=O)/C(=C\c3coc4ccccc4c3=O)C(=N)N12	-7	-1	4	-8	33	-19	·	·
CCC(c1nc2ccccc2[nH]1)n1c(=O)c(-c2ccccc2)nc2ccccc21 (centres undefined)	·	2	·	6	·	·	·	·
O=S(=O)(Cc1ccc(Cl)cc1)c1ccccc1-c1nnc(-c2ccc(Cl)cc2)o1	-3	31*	21	0	-3	-5	-2	-3
CCCc1ccc2oc(C(=O)N3CCN(C4CCS(=O)(=O)C4)CC3)c(C)c2c1 (centres undefined)	-4	-9	-2	1	-2	-5	·	·
O=C(N/N=C/C(Br)=C/c1ccccc1)c1cc(-c2ccco2)[nH]n1	4	25*	11	14	13	-12	22*	72*
CC(C)N(C(=O)[C@H]1C[C@H](CC(=O)NCCC2=CCCCC2)C(=O)N2CCc3c([nH]c4ccc(Cl)cc34)[C@]12C)C(C)C	0	3	·	0	·	-2	·	·
CCn1c(/C=C/N(C(C)=O)c2ccccc2)[n+](CCCS(=O)(=O)[O-])c2cc(Cl)c(Cl)cc21	-2	4	1	-1	2	-4	·	·
O=[N+]([O-])c1c(NCCO)cc(N2CCCCCC2)c2nonc12	0	-7	-13	-2	6	-2	·	·
COC(=O)C1=C(O)/C(=C\c2ccc(CNC(=O)C(=O)Nc3ccc(C)cc3)o2)N=C1C	12	12	23	20	32	6	·	·
CC(=O)NC(CSC(CC(=O)c1ccco1)c1ccc(C)cc1)C(=O)O (centres undefined)	-7	50*	-3	10	-5	-10	40*	40*
O=C1C(=Cc2ccccc2[N+](=O)[O-])Cc2ccccc21	·	28*	·	4	·	·	51*	46*
COCCN(CC(=O)NC1CCCCC1)C(=O)/C=C/C(=O)c1ccc(OC)cc1O	·	62*	·	21	2	·	102*	106*
CCOC(=O)COc1ccc(/C=C/[N+](=O)[O-])c(OCC(=O)OCC)c1	-5	28*	-5	11	3	-4	62*	95*
COc1ccccc1Cc1c(-c2ccc(F)cc2)nc2ccc(Br)cn12	·	1	·	7	·	·	·	·
CCCCCCOc1ccc(N2C(=O)CC(NCc3ccc(S(N)(=O)=O)cc3)C2=O)cc1 (centres undefined)	4	1	-2	19	-14	4	·	·
CNC(=O)c1ccccc1C1(O)c2ccccc2CCc2ccccc21	·	·	·	8	·	·	·	·
COc1ccc(C(=O)Cn2c(C)nc([N+](=O)[O-])c2Br)cc1	2	13	2	2	-6	1	·	·
CC[C@]12c3[nH]c4ccc(Cl)cc4c3CCN1C(=O)[C@@H](CC(=O)NCc1ccc(OC)c(OC)c1)C[C@@H]2C(=O)N1CCN(C(=O)c2ccco2)CC1	5	-2	·	-1	·	4	·	·
SMILES	A3A deaminase	ABHD5 PLIN5 PPI	core dimer inh	PRMT1 FP inh	HCV NS3 hel inh	APOBEC3G inh	ABHD5 PLIN5 conf	HNF4 split-luc
N=c1c(C(=O)NCc2ccco2)cc2c(=O)n3ccccc3nc2n1CC1CCCO1 (centres undefined)	7	28*	17	4	4	5	10	12
CC1(C)CC(=O)C(=Cc2cn(CCC#N)nc2-c2ccc(Cl)cc2)C(=O)C1	1	14	6	-1	6	6	·	·
Cc1cccc(C=CC(=O)c2ccccc2)c1	·	27*	·	2	·	·	57*	44*
CN(C)CCNC(=O)/C(=C/c1ccc(-c2ccc(Cl)cc2)o1)NC(=O)c1ccccc1	·	25*	-17	1	-68	·	13	4
CSc1ccccc1OCc1cc(C(=O)N2CCN3CCCC3C2)no1 (centres undefined)	-8	0	7	-1	-6	-5	·	·
Clc1cccc(CSc2ccc(-c3ccco3)nn2)c1	0	0	12	8	1	-2	·	·
COc1ccc(OCc2cn(CC(=O)c3ccc(O)cc3)nn2)cc1	·	24*	·	5	·	·	60*	30*
Nc1nc(Sc2c([N+](=O)[O-])cc(C(F)(F)F)cc2[N+](=O)[O-])n[nH]1	-4	58*	2	15	-2	-8	79*	98*
Cc1ccc(O)c(C(=O)/C=C/c2ccc3c(c2)OCCCO3)c1	-1	32*	9	6	-8	-7	66*	45*
Cc1c(-c2n[nH]c(=S)n2-c2ccc(Br)cc2)nnn1-c1ccc(Cl)cc1	0	-15	·	17	-6	0	·	·
CC1=CC(=O)N(c2ccn(C)n2)C1=O	-1	25*	-4	9	12	0	36*	39*
CCOC(=O)c1ccc(NC(=O)CSc2nc3c(c(=O)n2CC)SC(C)C3)cc1 (centres undefined)	-3	81*	4	-1	-11	-6	4	8
CC1(C)CC(=O)C2=C(C1)OC1=C(C(=O)CC(C)(C)C1)C2c1ccc(O)cc1O	3	87*	-3	78*	5	2	102*	108*
O=C1C=CC2C3C(=O)N(c4ccccc4)C(=O)C3C1N2Cc1ccccc1 (centres undefined)	·	90*	·	24*	·	·	100*	103*
CCCCCCCCCCCCCCCC[N+](C)(C)Cc1ccc(F)cc1	·	16	·	-1	·	·	·	·
C#CC(=O)CC1(CN(Cc2ccccc2)C(=O)OC(C)(C)C)CCCCC1	·	9	·	9	·	·	·	·
Cc1cc(/C=N/NC(=O)Cn2c3ccccc3c(=O)c3ccccc32)c(C)n1-c1ccc(Cl)cc1	·	4	·	0	24	·	·	·
Cc1ccc(/C=C/C(=O)Nc2ccncc2)o1	3	7	0	8	7	0	·	·
Cc1scc(C(=O)NCc2ccco2)c1-c1ccccc1	6	28*	5	5	19	-5	23*	22*

High-throughput results from PubChem BioAssay.
